We go through two substances from publication PMC11525735 (ACS Omega, 2024).

Data set [1] concerns PD-L1. As to conditions: various cancer cells; cited from earlier work.
Data set [2] relates to MDA-MB-231 cells. Kind of data set: In vitro fluorescence imaging of Cy5.5-A11. The format is cell-based. As to conditions: 6 h. In short, it runs like this:
(§1)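 Cells (5×10^4; kept in DMEM or RPMI-1640 with 10% FBS) were plated in chamber slides and cultured 24 h. They were then exposed to 10 nM Cy5.5-labelled test peptide at 37 °C for 6 h; blocking wells also received 1 μM unlabelled peptide. After three PBS washes, cells were fixed in 4% paraformaldehyde for 20 min and DAPI-stained. Images were taken by laser confocal microscopy.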

In data set [3] the test system is A375 cells. Kind of data set: In vitro fluorescence imaging of Cy5.5-A11. The format is cell-based. As to conditions: 6 h. The essentials: as §1
The subject of data set [4] is H460 cells. Kind of data set: In vitro fluorescence imaging of Cy5.5-A11. The format is cell-based. As to conditions: 6 h. In short, it runs like this:
as §1

Data set [5] concerns MDA-MB-231 xenografts. Kind of data set: In vivo NIF whole-body imaging of tumor-bearing mice. The arrangement: species or system BALB/c nu/nu nude mice. As to conditions: MDA-MB-231 xenograft, 1 nM Cy5.5-A11 i.v. In short, it runs like this: (§2)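 Five-week-old female nude mice carried right-shoulder subcutaneous xenografts (5×10^6 cells). At 100 mm³, 1 nM Cy5.5-labelled test peptide was given i.v. (n = 3). Whole-body NIR imaging followed at 0.5, 1, 2, 3, 4, 5, 6 and 24 h p.i. with a Cy5.5 filter set, 1 s exposure, f/stop 4 and fixed illumination, in p/s/cm²/sr. Tumour-to-muscle ratio came from ROI mean intensities; mean ± SD.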

The subject of data set [6] is A375 tumor-bearing mice. Kind of data set: Ex vivo biodistribution study. The format is in vivo, BALB/c nu/nu nude mice. The settings on record: 4 h p.i. In short, it runs like this: (§3)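 Five-week-old female nude mice carried subcutaneous right-shoulder xenografts (5×10^6 cells), including xenografts from stable shRNA PD-L1-knockdown lines. At 100 mm³ tumour volume, mice received 1 nM Cy5.5-labelled test peptide i.v., with or without 1 μM unlabelled peptide (n = 3). Mice were killed at 4 h p.i. Tumour, brain, heart, lung, liver, stomach, intestine, spleen, kidney and muscle were imaged ex vivo through a Cy5.5 filter set. Average fluorescence per specimen was taken by ROI; mean ± SD.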

For data set [7], the system named is H460 xenografts. Kind of data set: In vivo NIF whole-body imaging of tumor-bearing mice. Set-up: species or system BALB/c nu/nu nude mice. The settings on record: H460 xenograft, 1 nM Cy5.5-A11 i.v. In short, it runs like this: as §2
The subject of data set [8] is A375 xenografts. The description is as above. The arrangement: species or system BALB/c nu/nu nude mice. The settings on record: A375 xenograft, 1 nM Cy5.5-A11 i.v. The essentials:
as §2

The subject of data set [9] is MDA-MB-231 tumor-bearing mice. Kind of data set: Ex vivo biodistribution study. The format is in vivo, BALB/c nu/nu nude mice. The settings on record: 4 h p.i. The essentials: as §3
The subject of data set [10] is H460 tumor-bearing mice. Kind of data set: Ex vivo biodistribution study. The format is in vivo, BALB/c nu/nu nude mice. As to conditions: 4 h p.i. In short, it runs like this:
as §3

[11] abbreviates: 0.5-6 h p.i., ROI analysis, n = 3.

Regarding EYVQTVKSSKG [A11], the “action on PD-L1” value in data set [1] is “binds and degrades PD-L1”.
Consider Cy5.5-EYVQTVKSSKG [Cy5.5-A11], for which the “fluorescent signal of cells, blocking with unlabeled A11” value in data set [2] (MDA-MB-231, 10 nM Cy5.5-A11 + 1 μM unlabeled A11, 37 °C, confocal microscopy) is “successfully blocked”; in data set [3] (A375, 10 nM Cy5.5-A11 + 1 μM unlabeled A11, 37 °C, confocal microscopy) it was “successfully blocked”; in data set [4] (H460, 10 nM Cy5.5-A11 + 1 μM unlabeled A11, 37 °C, confocal microscopy) it was “successfully blocked”. Also, the “fluorescent signal of cells” value in [2] (MDA-MB-231, 10 nM Cy5.5-A11, 37 °C, laser confocal microscopy, nonblocking) is listed as “robust fluorescent signal”; in data set [3] (A375, 10 nM Cy5.5-A11, 37 °C, laser confocal microscopy, nonblocking), “robust fluorescent signal”; in [4] (H460, 10 nM Cy5.5-A11, 37 °C, laser confocal microscopy, nonblocking), “robust fluorescent signal”. Also, the “fluorescent signal in PD-L1 knockdown versus shNC control cells” value in [2] (MDA-MB-231 stable PD-L1 shRNA knockdown and shNC control, 10 nM Cy5.5-A11, 37 °C, confocal microscopy) is reported as “seen in shNC control cells but not PD-L1 knockdown cancer cells”; in data set [3] (A375 stable PD-L1 shRNA knockdown and shNC control, 10 nM Cy5.5-A11, 37 °C, confocal microscopy), “seen in shNC control cells but not PD-L1 knockdown cancer cells”; in [4] (H460 stable PD-L1 shRNA knockdown and shNC control, 10 nM Cy5.5-A11, 37 °C, confocal microscopy) it was “seen in shNC control cells but not PD-L1 knockdown cancer cells”. The “tumor-to-muscle fluorescence signal ratio” value in data set [5] (setting [11]), in [7] (setting [11]) and in data set [8] (setting [11]) was “High” throughout. The “tumor-specific fluorescence signal at 24 h p.i.” value in data set [5] (24 h p.i.), in [7] (24 h p.i.) and in data set [8] (24 h p.i.) was “distinctly visible” throughout. Also, the “time of peak tumor-specific fluorescence signal” value in data set [5] (n = 3), in [7] (n = 3) and in data set [8] (n = 3) was 2 h p.i in each case. In addition, the “ex vivo uptake in the xenografts with excessive unlabeled A11” value in data set [6] (A375, blocking group, 1 nM Cy5.5-A11 + 1 μM unlabeled A11 i.v.) is given as “obviously reduced”; in data set [9] (MDA-MB-231, blocking group, 1 nM Cy5.5-A11 + 1 μM unlabeled A11 i.v.), “obviously reduced”; in data set [10] (H460, blocking group, 1 nM Cy5.5-A11 + 1 μM unlabeled A11 i.v.), “obviously reduced”. For the same substance, the “ex vivo uptake of the probe in the xenografts” value is “significant uptake” in data set [6] (A375, nonblocking group, 1 nM Cy5.5-A11 i.v., ex vivo fluorescence, ROI); “significant uptake” in data set [9] (MDA-MB-231, nonblocking group, 1 nM Cy5.5-A11 i.v., ex vivo fluorescence, ROI); “significant uptake” in [10] (H460, nonblocking group, 1 nM Cy5.5-A11 i.v., ex vivo fluorescence, ROI). In data set [6] (A375 tumor-bearing mice, three groups (nonblocking, blocking, PD-L1 KD), ex vivo fluorescence, ROI), the “organ uptake (biodistribution)” value is “higher in the liver and kidney than that in other organs”. For the same substance, the “ex vivo fluorescent signal in xenografts of cancer cells with PD-L1 knockdown” value in data set [6] (PD-L1 knockdown A375, 1 nM Cy5.5-A11 i.v.) was “dramatically decreased”; in data set [9] (PD-L1 knockdown MDA-MB-231, 1 nM Cy5.5-A11 i.v.), “dramatically decreased”; in data set [10] (PD-L1 knockdown H460, 1 nM Cy5.5-A11 i.v.) it was “dramatically decreased”.
